SENP8 block-1: SENP8 protease inhibitors, primary screen, biochemical, luminescence; purified SENP8, Z-RLRGG-aminoluciferin cleavage; inhibition, % at 10 µM; 1.2% of 330,000 active; AID 2540, 2010; in the data active means inhibition above about 50%
Target sequence (Q96LD8 whole entry, looked up): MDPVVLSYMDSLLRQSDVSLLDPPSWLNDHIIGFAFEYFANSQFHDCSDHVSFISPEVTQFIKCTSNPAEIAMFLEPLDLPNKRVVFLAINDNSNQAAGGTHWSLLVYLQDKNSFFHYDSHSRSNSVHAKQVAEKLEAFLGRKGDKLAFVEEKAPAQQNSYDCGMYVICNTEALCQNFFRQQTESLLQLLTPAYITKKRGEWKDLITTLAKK
SENP1 inh: human SENP1 catalytic domain inhibitors, primary screen, biochemical, FRET, uHTS; recombinant SENP1 catalytic domain, CyPet-SUMO1-YPet FRET cleavage; inhibition, % at 10 µM; 0.21% of 360,000 active;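 active means inhibition at least 30% at 10 µM, raw YFP signal under a set limit, fluorescence ratio 0.5 to 1.5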;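 further: 0% = enzyme with DMSO and 100% = no enzyme wells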
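material = recombinant human SENP1 catalytic domain, His6-tagged | quantity = 20 pM enzyme | reagent = 25 nM SUMO1 FRET substrate | compound dosing = 10 µM single point, 0.5% DMSO | timing = 50 min enzyme reaction, room temperature, light-protected | detection = FRET, CFP and YFP emission | control set = no-enzyme low, enzyme-DMSO high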
SENP6 inh: SENP6 protease inhibitors, primary screen, biochemical, luminescence, uHTS | 1.8% of 330,000 active | inhibition, % at 10 µM | Recombinant SENP6 catalytic domain, aminoluciferin luminescence;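 active means inhibition above about 50% at the single tested dose, limit read from the data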;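 further: plate controls were DMSO wells with enzyme for no effect and DMSO wells lacking enzyme for full effect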
SENP8 block-2: human SENP8 protease inhibitors, primary screen, biochemical, fluorescence, Nedd8 protein substrate, uHTS. inhibition, % at 20 µM. Sentrin-specific protease 8 (Homo sapiens), Q96LD8. 0.64% of 360,000 active. recombinant SENP8; in the data active means inhibition mostly above about 40%, no sharp cut-off; inactive means mostly below about 27%
SENP7 inh: SENP7 protease inhibitors, primary screen, biochemical, luminescence, uHTS | Sentrin-specific protease 7 (Homo sapiens), Q9BQF6 | recombinant SENP7, Z-RLRGG-aminoluciferin luminescence, 40 min | inhibition, % at 5 µM | 1.5% of 330,000 active;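 active means inhibition above about 50% at the single test dose, limit read from the data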;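 further: plate controls were DMSO with enzyme for no effect and no enzyme buffer wells for full effect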
SENP8 confirm: SENP8 protease inhibitors, retest, confirmation, biochemical, luminescence, single concentration; shares compounds with SENP7 inh; Recombinant SENP8, Z-RLRGG-aminoluciferin luminescence, 60 min; inhibition, % at 12.5 µM; 40% of 6,200 active; AID 488912, 2010;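 active means mean inhibition across replicates above about 50%, limit read from the data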
SENP6 conf: SENP6 protease inhibitors, confirmation, biochemical, luminescence, single concentration. shares compounds with SENP7 inh. recombinant SENP6, Z-RLRGG-aminoluciferin luminescence. inhibition, % at 12.5 µM. 58% of 6,200 active. AID 488915, 2010
SENP7 conf: SENP7 protease inhibitors, retest, confirmation, biochemical, luminescence, single concentration. shares compounds with SENP7 inh. recombinant SENP7, Z-RLRGG-aminoluciferin luminescence, 40 min. inhibition, % at 12.5 µM. 69% of 6,200 active. AID 488917, 2010
Casp3 select: caspase-3 protease inhibitors, confirmation, selectivity assay for SENP inhibitor project, biochemical, single concentration. shares compounds with SENP7 inh. purified caspase-3, Z-DEVD-aminoluciferin luminescence, 60 min. inhibition, % at 12.5 µM. 60% of 6,200 active;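 active means mean inhibition above about 50%, limit read from the data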;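 further: plate controls were enzyme with DMSO for no effect and wells without caspase-3 for full effect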
Target sequence (P42574 28-227 limits assumed): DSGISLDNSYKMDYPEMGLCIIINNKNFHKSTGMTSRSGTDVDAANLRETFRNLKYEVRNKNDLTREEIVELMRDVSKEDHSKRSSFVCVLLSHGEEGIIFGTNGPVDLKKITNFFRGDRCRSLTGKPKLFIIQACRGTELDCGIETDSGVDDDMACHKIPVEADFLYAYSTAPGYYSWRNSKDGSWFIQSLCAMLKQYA
SENP luc ctr: counter-screen for SENP inhibitors: luminescence interference; shares compounds with SENP7 inh; Pre-incubated SENP8/Z-RLRGG-aminoluciferin, luciferase luminescence interference; inhibition, % at 12.5 µM; 39% of 6,200 active; AID 488919;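 active means mean inhibition above about 50% when retested at one dose, limit read from the data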;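 further: plate controls were DMSO wells with completed reaction for no effect and substrate without enzyme for full effect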
* marks the source's active call; other numbers are inactive results; . = no result given. The list is not random: actives were taken first. Their share in the collection is about 2.5%.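 How the source made its calls, unless noted: active means mean inhibition above about 50% in the one-dose retest (limit read from the data); inactive means the rest.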

SMILES | SENP8 block-1 | SENP1 inh | SENP6 inh | SENP8 block-2 | SENP7 inh | SENP8 confirm | SENP6 conf | SENP7 conf | Casp3 select | SENP luc ctr
O=C1C(=Cc2cccs2)Oc2ccccc21 | . | -153 | . | -131 | . | . | . | . | . | .
Cc1ccc(NC(=O)COc2cccc(/C=C3\SC(=S)N(CCC(=O)O)C3=O)c2)cc1Cl | 47 | 2 | 66* | 33 | -1 | 13 | 42 | 61* | 21 | 2
CC(=Nc1cccc(C)c1)c1sc2ccccc2c1O | 44 | -22 | 63* | -73 | 38 | 73* | 74* | 88* | 48 | 32
Cc1cccc(C(=O)O/N=C(\N)c2ccccn2)c1 | 91* | 1 | 97* | 11 | 98* | 94* | 95* | 100* | 96* | 93*
CC(C)(CNC(=O)c1cccs1)CNC(=O)c1cccs1 | -13 | 1 | -3 | -5 | 84* | 11 | 10 | 7 | 3 | 5
CC(C)N(Cc1ccccc1)S(=O)(=O)c1cccs1 | 11 | 3 | -1 | 26 | -3 | . | . | . | . | .
Cc1csc(NC(=O)c2sccc2C)n1 | 91* | 2 | 95* | -11 | 96* | 95* | 95* | 101* | 98* | 94*
Cc1nc2ccccc2c(=O)n1/N=C/c1ccc(O)cc1O | -6 | -14 | -9 | -9 | 9 | . | . | . | . | .
COc1ccccc1N=Nc1nc(-c2ccccc2)c(-c2ccccc2)[nH]1 | . | 17 | . | 29 | . | . | . | . | . | .
C(#Cc1ccc2c(c1)COc1c3ccccc3nn1-2)c1ccccc1 | 74* | -21 | 76* | -84 | 61* | 26 | 31 | 57* | 41 | 49
Oc1[nH]c2ccccc2c1N=Nc1cccc(Cl)c1 | 47 | 0 | 36 | 24 | 64* | -20 | -2 | 14 | 8 | -5
O=[N+]([O-])C1C(c2ccccc2)C12c1ccccc1-c1ccccc12 (centres undefined) | . | 3 | . | 22 | . | . | . | . | . | .
Cc1ccc(/C=C2\SC(=S)N(CC3CCCO3)C2=O)o1 (centres undefined) | 6 | -35 | 8 | 34 | 7 | . | . | . | . | .
N=c1sccn1CC(=O)Nc1cc(S(=O)(=O)N2CCCCC2)ccc1Cl | -3 | 0 | -3 | 25 | -1 | . | . | . | . | .
O=[N+]([O-])c1ccc(N=Nc2c(Cl)cc(O)cc2Cl)cc1 | . | 1 | . | 37 | . | . | . | . | . | .
O=C(Nc1ccsc1C(=O)O)c1ccc(Cl)cc1 | 91* | 1 | 94* | 2 | 88* | 95* | 96* | 101* | 96* | 95*
CCc1ccc([C@@H]2C[C@H]3[C@@H](CN2S(=O)(=O)c2ccc(C)cc2)C(=O)C[C@@H](c2ccc(Cl)cc2)N3S(=O)(=O)c2ccc(C)cc2)cc1 | . | 2 | . | 22 | . | . | . | . | . | .
CC(=O)Nc1cc(-c2cccc(C(=O)NCCN(C)C)c2)cn2c(-c3ccc(C(C)=O)cc3)cnc12 | . | -2 | . | -477 | . | . | . | . | . | .
O=C(Nc1ccc2c(c1)OCO2)c1ccc(Cl)s1 | 62* | 2 | 76* | 12 | 74* | -1 | 63* | 88* | 66* | 64*
